Consider 13 compounds from article PMC5558211 (Journal of medicinal chemistry, 2017).

Structures are written as SMILES. “Also recorded” adds a separate entry of the source.

Data set [1] addresses 5FW-Brd4(1) (Homo sapiens, UniProt O60885). Briefly: PrOF NMR titration. In kind it is binding. The essentials: (§1)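 19F NMR at 500 MHz with cryoprobe, 40–50 μM 5FW-labelled bromodomain in 50 mM Tris, 100 mM NaCl, pH 7.4, 5% D2O (BrdT samples also 3 mM DTT). Used 90° flip angle, 0.7 s relaxation delay, 0.1 s acquisition and 500 transients, referenced to TFA at −76.55 ppm. Ligand was titrated from concentrated DMSO stocks, keeping DMSO below 1%. Kd came from a one-site fit accounting for ligand depletion.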

Data set [2] has as its system c-Myc. Briefly: Western blot of c-Myc levels. In kind it is cell-based. Particulars: MM1.S cells, 6 h. The essentials: (§2)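 MM1.S cells were grown in RPMI-1640 with 10% FBS at 37 °C, 5% CO2, seeded at 1 × 10^6 per well and exposed to increasing inhibitor concentrations for 6 h. Cells were pelleted (300 g, 5 min) and lysed at 4 °C with protease/phosphatase inhibitors plus 5 mM EDTA. Protein was quantified, run on 10 or 12.5% SDS-PAGE, transferred and probed with c-MYC or p21Cip1 antibodies, with chemiluminescent detection.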
For orientation: Immunoblotting shows a protein as a band on a membrane.

Data set [3] concerns p21Cip1. Nature of the data set: Western blot of p21Cip1 levels. The settings on record: MM1.S cells, 6 h. Format: cell-based. The essentials: as §2
The target of data set [4] is 5FW-BPTF (Homo sapiens, UniProt Q12830). Nature of the data set: PrOF NMR titration. The settings on record: non-BET bromodomain BPTF. In kind it is binding.
A short description of data set [5]: Stability of DMSO solution over freeze-thaw cycles by ESI-MS. In kind it is physicochemical. Particulars: DMSO solution at −20 °C, several freeze-thaw cycles.
Data set [6] deals with 5FW-BrdT(1) (Homo sapiens, UniProt Q58F21). Briefly: PrOF NMR titration. Format: binding. In a few lines:
as §1

In data set [7] the target is T1, Brd4(1) (Homo sapiens, UniProt O60885). Briefly: AlphaScreen competition against biotinylated compound 2. Format: binding. Particulars: for Hill slope: alpha-screen competition. A general note: Bead proximity is the source of the signal in Alpha formats.
The test system of data set [8] is MM1.S cells. Nature of the data set: Cell viability. In kind it is cell-based.
Data set [9] addresses BrdT(1) (Homo sapiens, UniProt Q58F21). Briefly: Fluorescence anisotropy competition assay with BI-BODIPY tracer. Format: binding. A general note: Fluorescence polarisation rises when a labelled molecule tumbles more slowly, as on binding a larger partner.
For data set [10], the target named is T1, Brd4(1). Described as above. Format: binding.

As to `CCn1c(N)cc(=O)[nH]c1=O` [6-amino-1-ethyluracil, reference compound], the ligand efficiency in [1] (from PrOF NMR Kd) is 0.39 kcal/mol/non-hydrogen atom.

`Cc1sc2c(c1C)C(c1ccc(Cl)cc1)=N[C@@H](CC(=O)OC(C)(C)C)c1nnc(C)n1-2` [Compound 2, (+)-JQ1, reference compound]: the “effect on c-Myc levels” value in data set [2] is on record as “dose-dependent reduction of c-Myc levels”. Also, the “effect on p21Cip1 levels” value in data set [3] is “upregulation of p21Cip1 levels”.

With `CCn1c2c(c(=O)[nH]c1=O)C(c1ccc(C)cc1)C1=C(COC1=O)N2` (stereo not drawn) [Compound 3, 1-Ethyl-5-(p-tolyl)-5,9-dihydrofuro[3′,4′:5,6]pyrido[2,3-d]pyrimidine-2,4,6(1H,3H,8H)-trione], the “binding by PrOF NMR” value in [4] is recorded as “does not bind; also recorded: no binding was detected”. Also, the “stability of dihydropyridine moiety” value in data set [5] is recorded as “remains stable”. The “binding behaviour by PrOF NMR” value in [6] and in data set [1] was “slow to intermediate exchange” in each case. For the same compound, the “effect on c-Myc levels” value in data set [2] is reported as “ineffective in altering c-Myc or p21Cip1 levels”. For the same compound, the “effect on p21Cip1 levels” value in [3] is “ineffective in altering c-Myc or p21Cip1 levels”. Also, the “effect of serum on binding by PrOF NMR” value in [1] (presence of serum) is given as “did not interfere with the binding”. The Hill slope (usually a measure of the steepness of the concentration-response curve) in data set [7] was −1. In data set [8], the growth inhibition activity entry is given as “lacked growth inhibition activity”.

On to `Cc1ccc(C2C3=C(COC3=O)Nc3c2c(=O)n(C)c(=O)n3C)cc1` (stereo not drawn) [Compound 3e, 1,3-Dimethyl-5-(p-tolyl)-5,9-dihydrofuro[3′,4′:5,6]pyrido[2,3-d]pyrimidine-2,4,6(1H,3H,8H)-trione], for which, in data set [9], the “binding by fluorescence anisotropy” value was “inactive”.

Take `COc1ccc(C2C3=C(COC3=O)Nc3c2c(=O)n(C)c(=O)n3C)cc1` (stereo not drawn) [Compound 3f, 5-(4-Methoxyphenyl)-1,3-dimethyl-5,9-dihydrofuro[3′,4′:5,6]pyrido[2,3-d]pyrimidine-2,4,6(1H,3H,8H)-trione]: in [9], the “binding by fluorescence anisotropy” value is “inactive”.

On to `Cc1ccc(C2C3=C(COC3=O)Nc3c2c(=O)[nH]c(=O)n3CC(F)(F)F)cc1` (stereo not drawn) [Compound 3j, 5-(p-Tolyl)-1-(2,2,2-trifluoroethyl)-5,9-dihydrofuro[3′,4′:5,6]pyrido[2,3-d]pyrimidine-2,4,6(1H,3H,8H)-trione], for which, in data set [2], the “effect on c-Myc levels” value is “ineffective in altering c-Myc or p21Cip1 levels”. Further, the “effect on p21Cip1 levels” value in [3] is listed as “ineffective in altering c-Myc or p21Cip1 levels”. In [1], the “binding behaviour by PrOF NMR” value is “slow to intermediate exchange”. For the same compound, in data set [7], the IC50 – broadly, the point on the concentration scale where inhibition reaches its midpoint – was 4.6 µM and the Hill slope is −1.6. In addition, in data set [8], the growth inhibition activity result is given as “lacked growth inhibition activity”.

Consider `CCn1c2c(c(=O)n(C)c1=O)C(c1ccc(C)cc1)C1=C(COC1=O)N2` (stereo not drawn) [Compound 3m, 1-Ethyl-3-methyl-5-(p-tolyl)-5,9-dihydrofuro[3′,4′:5,6]pyrido[2,3-d]pyrimidine-2,4,6(1H,3H,8H)-trione], for which the “binding by fluorescence anisotropy” value in data set [9] was “inactive”.

`CCn1c(=O)[nH]c(=O)c2c(-c3ccc(C)cc3)c3c(nc21)COC3=O` [Compound 3n, 1-Ethyl-5-(p-tolyl)furo[3′,4′:5,6]pyrido[2,3-d]pyrimidine-2,4,6(1H,3H,8H)-trione]: the “binding by fluorescence anisotropy” value in data set [10] and in data set [9] was “no binding was observed” each time.

As to `CCn1c2c(c(=O)[nH]c1=O)C(c1ccc(C)cc1)C1=C(CN(Cc3ccccc3)C1=O)N2` (stereo not drawn) [Compound 3p, 7-Benzyl-1-ethyl-5-(p-tolyl)-5,7,8,9-tetrahydro-1H-pyrrolo[3',4':5,6]pyrido[2,3-d]pyrimidine-2,4,6(3H)-trione], the “effect on c-Myc levels” value in [2] is “decreasing c-Myc expression levels”. In data set [3], the “effect on p21Cip1 levels” value is “concomitant increase in p21Cip1”.

As for `CCn1c2c(c(=O)[nH]c1=O)C(c1ccc(C)cc1)C1=C(CN(CCc3ccccc3)C1=O)N2` (stereo not drawn) [Compound 3q, 1-Ethyl-7-phenethyl-5-(p-tolyl)-5,7,8,9-tetrahydro-1H-pyrrolo[3',4':5,6]pyrido[2,3-d]pyrimidine-2,4,6(3H)-trione], the “effect on c-Myc levels” value in data set [2] is “decreasing c-Myc expression levels”. Moreover, the “effect on p21Cip1 levels” value in [3] is “concomitant increase in p21Cip1”.

On to `CCn1c2c(c(=O)[nH]c1=O)C(c1ccc(C)cc1)C1=C(CN(CCc3ccc(OC)cc3)C1=O)N2` (stereo not drawn) [Compound 3r, 1-Ethyl-7-(4-methoxyphenethyl)-5-(p-tolyl)-5,7,8,9-tetrahydro-1H-pyrrolo[3',4':5,6]pyrido[2,3-d]pyrimidine-2,4,6(3H)-trione], for which the “effect on c-Myc levels” value in [2] was “decreasing c-Myc expression levels”. In addition, the “effect on p21Cip1 levels” value in [3] is given as “concomitant increase in p21Cip1”.

Turning to `CCn1c2c(c(=O)[nH]c1=O)C(c1ccc(C)cc1)C1=C(CN(CCc3ccc(O)cc3)C1=O)N2` (stereo not drawn) [Compound 3s, 1-Ethyl-7-(4-hydroxyphenethyl)-5-(p-tolyl)-5,7,8,9-tetrahydro-1H-pyrrolo[3',4':5,6]pyrido[2,3-d]pyrimidine-2,4,6(3H)-trione], the “effect on c-Myc levels” value in data set [2] was “decreasing c-Myc expression levels”. For the same compound, the “effect on p21Cip1 levels” value in data set [3] is recorded as “concomitant increase in p21Cip1”. The “binding behaviour by PrOF NMR” value in [1] was “slow exchange”.

In the case of `O=C1COC(=O)C1` [tetronic acid, reference compound], the “binding behaviour by PrOF NMR” value in [1] is on record as “No binding was observed”.
